Tests used:
Solubility check = assay type: physicochemical
[1] = MTT cell viability, compound alone; assay type: cell-based, human; conditions: human, SH-SY5Y neuroblastoma cells
How it was run: (§1)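 Cells were SH-SY5Y grown in DMEM/F12 with 10% FBS at 37 °C and 5% CO₂, seeded at 5×10⁴ cells/well, and given fresh medium with 0.9 µM compound alone 24 h after plating. After 24 h, MTT (5 mg/mL stock) was added for 4 h, then isopropanol/0.04 mol/L HCl overnight. Read OD570 minus OD700, normalised to untreated and 100% death controls. Triplicate wells, three plates, mean±SEM, kept in the dark.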

Aβ (1–42) [2] = target: T1, Aβ (1–42) (Homo sapiens, UniProt P05067); assay: SDS-PAGE and western blotting of Aβ; assay type: biochemical; conditions: for Smear bands in SDS-PAGE: 30 µM compound, 24 h, 37 °C; for Effects on Aβ aggregation (in words): derivatives without hydroxy groups on the aromatic groups
T1 sequence (P05067 672-713): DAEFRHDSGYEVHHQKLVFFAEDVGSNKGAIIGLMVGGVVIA
How it was run: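 Aβ(1–42) monomerized in HFIP (1 mM, 37 °C, 1 h), diluted to 10 µM in PBS with 30 µM test compound (final; DMSO vehicle), incubated 24 h at 37 °C. Diluted to 2.25 µM in unheated SDS buffer, run on 10–20% gels, blotted to PVDF and probed with 6E10 then HRP anti-mouse, with chemiluminescence detection. Band intensities per range were read against marker. Means±SEM, ≥3 independent experiments, ANOVA/Dunnett vs DMSO.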

SH-SY5Y cells [3] = assay: MTT cell viability, compound alone; assay type: cell-based, human; conditions: SH-SY5Y, 24 h; for Viability C. Compound alone: 0.9 µM compound, mean±SEM
How it was run: as §1

SH-SY5Y cells [4] = assay: MTT cell viability, simultaneous treatment with Aβ aggregates and the compounds; assay type: cell-based, human; conditions: 24 h, 0.3 µM Aβ aggregates, 0.9 µM compound
How it was run: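 Aβ(1–42) was HFIP-pretreated, taken up at 5 mM in DMSO, diluted to 10 µM in PBS and aggregated 24 h at 37 °C. SH-SY5Y cells (5×10⁴/well, 24 h after plating) received 0.3 µM of these aggregates plus 0.9 µM compound together for 24 h. Read-out was MTT (4 h), OD570−OD700, as % of untreated and 100% death controls. Triplicate wells in ≥3 independent runs; ANOVA/Dunnett against DMSO vehicle.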

APP/PS1 mice = conditions: cited from earlier work
Aβ aggregates = Aβ aggregates (Homo sapiens, UniProt P05067); assay: Thioflavin T fluorescence competition assay; assay type: binding
Chain of Aβ aggregates (P05067 672-713): as above

Aβ (1–42) [5] = target: T1, Aβ (1–42); assay: Native gel electrophoresis of Aβ; assay type: biochemical; conditions: 30 µM compound, 24 h, 37 °C
How it was run: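 HFIP-pretreated Aβ(1–42) (5 mM DMSO stock) was diluted to 10 µM in PBS with 30 µM compound (1.5 mM DMSO stock) and held 24 h at 37 °C in the dark; DMSO served as vehicle. Samples were brought to 2.25 µM in native sample buffer, run on 5–20% gels at 100 V for 4 h at 4 °C and transferred to PVDF. Blots used 6E10 anti-Aβ (1:1000), HRP anti-mouse (1:20,000) and chemiluminescence.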

amyloid plaques = conditions: transgenic mouse model of AD, injection via the tail vein; cited from earlier work
Aβ = conditions: cited from earlier work
[6] = all ranges of 15–20, 20–37, 37–75, and 75–200 kDa

COc1cc(/C=C/C(=O)CC(=O)/C=C/c2ccc(O)c(OC)c2)ccc1O [Cur, Curcumin, reference compound]
Solubility / precipitation (Solubility check; 30 µM in PBS with DMSO): no precipitation | Solubility / precipitation (Solubility check; 200 µM solution): clearly observed precipitates | viability at 24 h, 0.9 µM [1]: 97.5 ± 7.3%

COc1cc(C=CC(=O)CC(=O)C=Cc2ccc(O)c(OC(F)(F)F)c2)ccc1O [SY2, 1-[(4-Hydroxy-3-methoxy)phenyl]-7-[(4-hydroxy-3-trifluoromethoxy)phenyl]-1,6-heptadiene-3,5-dione]
Densities of the bands of Aβ (1–42) vs vehicle control (in words) (Aβ (1–42) [2]; only in the range of 15–20 kDa): significant increases | Viability C. Compound alone (SH-SY5Y cells [3]): 101.4±2.0%

COc1cc(C=CC(=O)CC(=O)C=Cc2cc(C(F)(F)F)cc(C(F)(F)F)c2)ccc1O [SY4, 1-[(4-Hydroxy-3-methoxy)phenyl]-7-[3,5-bis(trifluoromethyl)phenyl]-1,6-heptadiene-3,5-dione]
Viability C. Compound alone (SH-SY5Y cells [3]): 91.6±3.2% | Cell viability after simultaneous treatment vs vehicle control (in words) (SH-SY5Y cells [4]): significant reduction in cell viability

COC(=O)CCC(C(=O)C=Cc1ccc(O)c(OC(F)(F)F)c1)C(=O)C=Cc1ccc(O)c(OC(F)(F)F)c1 (stereo not drawn) [SY5, 1,7-bis (4′-hydroxy-3′-trifluoromethoxyphenyl)-4-methoxycarbonylethyl-1,6-heptadiene-3,5-dione]
Amyloid deposition (APP/PS1 mice): reduce amyloid deposition | Cognitive decline (APP/PS1 mice): inhibit cognitive decline | IC50 (Aβ aggregates): 440 nM | Smear bands in native-PAGE (Aβ (1–42) [5]): Marked smear bands | Smear bands in SDS-PAGE (Aβ (1–42) [2]): Marked smear bands | Densities of the bands of Aβ (1–42) vs vehicle control (in words) (Aβ (1–42) [2]; [6]): significant increases | Solubility / precipitation (Solubility check; 30 µM in PBS with DMSO): no precipitation | Binding to amyloid plaques in brain (amyloid plaques): bound to amyloid plaques | Blood–brain barrier penetration (amyloid plaques): penetrated the blood–brain barrier | viability at 24 h, 0.9 µM [1]: 102 ± 3.6% | Inhibition of Aβ aggregation (Aβ; 30 µM, ref our previous study): significant inhibition of Aβ aggregation | Formation of higher molecular size Aβ aggregates (Aβ; incubated with Aβ during the aggregation state in vitro): inhibit the formation of higher molecular size Aβ aggregates

COc1ccc(C=CC(=O)CC(=O)C=Cc2ccc(OC)c(F)c2)cc1F [SY9, 1,7-Bis[(3-fluoro-4-methoxy)phenyl]-1,6-heptadiene-3,5-dione]
Effects on Aβ aggregation (in words) (Aβ (1–42) [2]): no effects on Aβ aggregation | Viability C. Compound alone (SH-SY5Y cells [3]): 94.2±2.5%

COC(=O)CCC(C(=O)C=Cc1cc(F)c(O)c(F)c1)C(=O)C=Cc1cc(F)c(O)c(F)c1 (stereo not drawn) [SY16, 1,7-Bis[(4-hydroxy-3,5-difluoro)phenyl]-4-methoxycarbonylethyl-1,6-hexadiene-3,5-dione]
Viability C. Compound alone (SH-SY5Y cells [3]): 94.1±2.8%

COc1ccc(C=CC(=O)C(C)C(=O)C=Cc2ccc(OC)c(OC(F)(F)F)c2)cc1OC(F)(F)F (stereo not drawn) [SY18, 1,7-Bis[(4-methoxy-3-trifluoromethoxy)phenyl]-4-methyl-1,6-hexadiene-3,5-dione]
Effects on Aβ aggregation (in words) (Aβ (1–42) [2]): no effects on Aβ aggregation | Cell viability after treatment with compound alone (in words) (SH-SY5Y cells [3]; 0.9 µM): significantly reduced cell viability | Viability C. Compound alone (SH-SY5Y cells [3]): 69.5±7.7 %

COCOc1ccc(C=CC(=O)C(CCC(=O)OC(C)(C)C)C(=O)C=Cc2ccc(OCOC)c(OC(F)(F)F)c2)cc1OC(F)(F)F (stereo not drawn) [SY22, 1,7-Bis[(4-methoxymethoxy-3-trifluoromethoxy)phenyl]-4-(1,1-dimethylethoxy)carbonylethyl-1,6-hexadiene-3,5-dione]
Effects on Aβ aggregation (in words) (Aβ (1–42) [2]): no effects on Aβ aggregation | Viability C. Compound alone (SH-SY5Y cells [3]): 95.8±3.6%

COC(=O)CCC(C(=O)C=Cc1ccc(O)c(OC)c1)C(=O)C=Cc1ccc(O)c(OC)c1 (stereo not drawn) [SY23, 1,7-Bis[(4-hydroxy-3-methoxy)phenyl]-4-methoxycarbonylethyl-1,6-heptadiene-3,5-dione]
Viability C. Compound alone (SH-SY5Y cells [3]): 97.9±2.4%

O=C(C=Cc1ccc(O)c(OC(F)(F)F)c1)C(CCOCCOCCOCCOC1CCCCO1)C(=O)C=Cc1ccc(O)c(OC(F)(F)F)c1 (stereo not drawn) [SY27, 1,7-Bis[(4-hydroxy-3-trifluoromethoxy)phenyl]-4-[11-(2-tetrahydropyranyloxy)-3,6,9-trioxaundec-1yl]-1,6-heptadiene-3,5-dione]
Viability C. Compound alone (SH-SY5Y cells [3]): 98.5±5.3%

O=C(C=Cc1ccc(O)c(OC(F)(F)F)c1)C(CCOC1CCCCO1)C(=O)C=Cc1ccc(O)c(OC(F)(F)F)c1 (stereo not drawn) [SY33, 1,7-Bis[(4-hydroxy-3-trifluoromethoxy)phenyl]-4-(2-tetrahydropyranyloxy)ethyl-1,6-heptadiene-3,5-dione]
Smear bands in native-PAGE (Aβ (1–42) [5]): Marked smear bands | Smear bands in SDS-PAGE (Aβ (1–42) [2]): Marked smear bands | Densities of the bands of Aβ (1–42) vs vehicle control (in words) (Aβ (1–42) [2]; [6]): significant increases | Solubility / precipitation (Solubility check; 30 µM in PBS with DMSO): no precipitation | Viability C. Compound alone (SH-SY5Y cells [3]): 97.8±4.2%

COC(=O)COc1ccc(C=CC(=O)CC(=O)C=Cc2ccc(O)c(OC)c2)cc1OC [SY35, 1-[(4-Hydroxy-3-methoxy)phenyl]-7-[(3-methoxy-4-methoxycarbonylmethoxy)phenyl]-1,6-heptadiene-3,5-dione]
Viability C. Compound alone (SH-SY5Y cells [3]): 93.7±2.9%

COC(=O)CCC(C(=O)C=Cc1ccc(O)c(OC(F)(F)F)c1)C(=O)C=Cc1ccco1 (stereo not drawn) [SY37, 1-[(4-Hydroxy-3-trifluoromethoxy)phenyl]-7-(2-furyl)-4-methoxycarbonylethyl-1,6-heptadiene-3,5-dione]
Densities of the bands of Aβ (1–42) vs vehicle control (in words) (Aβ (1–42) [2]; only in the range of 20–37 kDa): significant increases | Viability C. Compound alone (SH-SY5Y cells [3]): 93.0±4.1%

COC(=O)CCC(C(=O)C=Cc1ccc(O)c(F)c1)C(=O)C=Cc1ccc(O)c(F)c1 (stereo not drawn) [SY38, 1,7-Bis[(4-hydroxy-3-fluoro)phenyl]-4-methoxycarbonylethyl-1,6-heptadiene-3,5-dione]
Densities of the bands of Aβ (1–42) vs vehicle control (in words) (Aβ (1–42) [2]; only in the range of 20–37 kDa): significant increases | Viability C. Compound alone (SH-SY5Y cells [3]): 91.6±3.9%

CCC(C(=O)C=Cc1ccc(O)c(OC(F)(F)F)c1)C(=O)C=Cc1ccc(O)c(OC(F)(F)F)c1 (stereo not drawn) [SY41, 1,7-Bis[(4-hydroxy-3-trifluoromethoxy)phenyl]-4-ethyl-1,6-heptadiene-3,5-dione]
Viability C. Compound alone (SH-SY5Y cells [3]): 93.4±5.9%

COc1ccc(C=CC(=O)C(CCC(=O)OC(C)(C)C)C(=O)C=Cc2ccc(OC)c(F)c2)cc1F (stereo not drawn) [SY42, 1,7-Bis[(3-fluoro-4-methoxy)phenyl]-4-(1,1-dimethylethoxy)carbonylethyl-1,6-heptadiene-3,5-dione]
Effects on Aβ aggregation (in words) (Aβ (1–42) [2]): no effects on Aβ aggregation | Viability C. Compound alone (SH-SY5Y cells [3]): 88.6±6.3%
